The results in this text go back to ChEMBL document CHEMBL2396525, “Synthesis and anti-HCMV activity of 1-[ω-(phenoxy)alkyl]uracil derivatives and analogues thereof” (Bioorg Med Chem, 2013).

The test system of one data set is Vaccinia virus. The experiment in a line: Antiviral activity against Vaccinia virus Lederle. The data set is classed as functional, organism-based. The following applies: Orthopoxvirus vaccinia.
Data set [1] concerns Human alphaherpesvirus 2. The experiment in a line: Antiviral activity against Herpes simplex virus type 2 G. In kind it is functional, organism-based. The following applies: strain G. An outline of the steps:
(§1)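 Confluent HEL, Vero, HeLa or MDCK cell cultures were inoculated with 100 CCID50 of virus alongside varying compound concentrations. Cytopathicity was scored when it reached completion in untreated virus controls. EC50 is the concentration that reduces virus-induced cytopathogenicity by 50%.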

The next data set concerns Human respirovirus 3. The experiment in a line: Antiviral activity against Parainfluenza virus 3. In kind it is functional, organism-based. In short, it runs like this: as §1
Another data set deals with Punta Toro virus. As to the kind of experiment: Antiviral activity against Punta Toro virus. The data set is classed as functional, organism-based. In short, it runs like this:
as §1

The subject of data set [2] is Respiratory syncytial virus. The experiment in a line: Antiviral activity against Respiratory syncytial virus Long. The data set is classed as functional, organism-based. An outline of the steps:
as §1

Data set [3] relates to Human alphaherpesvirus 1. The experiment in a line: Antiviral activity against Herpes simplex virus type 1 KOS. The data set is classed as functional, organism-based. In short, it runs like this:
as §1

Data set [4] has as its system Human betaherpesvirus 5. As to the kind of experiment: Antiviral actiivty against Human herpesvirus 5 Davis infected in HEL assessed as reduction of virus-induced plaque formation. The data set is classed as functional, organism-based. The following applies: Human betaherpesvirus 5, Davis. An outline of the steps:
(§2)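 HCMV strains AD-169 and Davis were tested on confluent human embryonic lung fibroblast monolayers infected with 100 PFU in the presence of serial compound concentrations. Plaques were counted once formation was complete in untreated infected controls. EC50 is the concentration that cuts plaque formation by 50%.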

Data set [5] has as its system Human alphaherpesvirus 3. As to the kind of experiment: Antiviral activity against Varicella-zoster virus YS. The data set is classed as functional, organism-based. An outline of the steps:
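VZV was assayed by plaque formation. Confluent cell cultures received 10 or 100 PFU with varying compound concentrations, and plaques were recorded once complete in untreated infected controls. EC50 is the concentration that reduces plaque formation by 50%.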

A short description of data set [6]: Cytotoxicity against HEL assessed as minimum cytotoxic concentration required to cause microscopically detectable alteration in cell morphology. The data set is classed as cell-based. The following applies: human, HEL cells.
The next data set has as its system Feline coronavirus. As to the kind of experiment: Antiviral activity against Feline coronavirus. In kind it is functional, organism-based.
Data set [7] has as its system Human alphaherpesvirus 1. As to the kind of experiment: Antiviral activity against thymidine kinase deficient acyclovir-resistant Herpes simplex virus type 1 KOS. In kind it is functional, organism-based.
The test system of data set [8] is Human alphaherpesvirus 3. The experiment in a line: Antiviral activity against Varicella-zoster virus OKA. In kind it is functional. The following applies: strain Oka vaccine. In short, it runs like this:
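Confluent cell monolayers were infected with 10 or 100 PFU of VZV in the presence of serial compound dilutions. Plaque formation was recorded once untreated infected controls reached completion. EC50 was the concentration that reduced plaque formation by 50%.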

Data set [9] concerns Mammalian orthoreovirus 1. As to the kind of experiment: Antiviral activity against Reovirus-1. The data set is classed as functional, organism-based. An outline of the steps:
as §1

For a further data set, the system named is Sindbis virus. As to the kind of experiment: Antiviral activity against Sindbis virus. In kind it is functional, organism-based. In short, it runs like this:
as §1

Data set [10] concerns Human immunodeficiency virus 2. As to the kind of experiment: Antiviral activity against HIV2 ROD infected in human CEM cells assessed as inhibition of virus-induced giant cell formation after 4 to 5 days. In kind it is functional, organism-based. The following applies: ISOLATE ROD, CCRF-CEM. In short, it runs like this:
(§3)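 CEM cells at about 3 × 10^5 cells/mL were infected with 100 CCID50 of HIV per mL, with compound dilutions present. They were incubated 4–5 days at 37 °C in humidified CO2, and syncytia were scored microscopically. EC50 is the concentration that inhibits giant cell formation by 50%.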

For data set [11], the system named is Vesicular stomatitis virus. The experiment in a line: Antiviral activity against Vesicular stomatitis virus. The data set is classed as functional, organism-based.
For a further data set, the system named is Coxsackievirus B4. The experiment in a line: Antiviral activity against Coxsackie B4 virus. In kind it is functional, organism-based. In short, it runs like this:
as §1

For data set [12], the system named is Human immunodeficiency virus 1. The experiment in a line: Antiviral activity against HIV1 3B infected in human CEM cells assessed as inhibition of virus-induced giant cell formation after 4 to 5 days. In kind it is functional, organism-based. The following applies: CCRF-CEM. An outline of the steps:
as §3

Data set [13] deals with Influenza A virus. The experiment in a line: Antiviral activity against Influenza virus A virus H3N2. The data set is classed as functional, organism-based. In short, it runs like this:
(§4)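 The assay was a cell-based cytopathicity inhibition test on confluent monolayers with serial compound dilutions. EC50 was the concentration that reduced virus-induced cytopathicity by 50%.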

Data set [14] concerns Human alphaherpesvirus 2. The experiment in a line: Antiviral activity against Herpes simplex virus type 2 Lyons. In kind it is functional, organism-based. In short, it runs like this:
as §1

For the next data set, the system named is Influenza B virus. The experiment in a line: Antiviral activity against Influenza B virus. The data set is classed as functional, organism-based. An outline of the steps:
as §4

In data set [15] the test system is Influenza A virus. As to the kind of experiment: Antiviral activity against Influenza virus A virus H1N1. In kind it is functional, organism-based. In short, it runs like this:
as §4

Data set [16] deals with Human betaherpesvirus 5. As to the kind of experiment: Antiviral actiivty against Human herpesvirus 5 AD169 infected in HEL assessed as reduction of virus-induced plaque formation. The data set is classed as functional, organism-based. The following applies: Human betaherpesvirus 5, AD169. An outline of the steps: as §2

The source made the active and inactive calls. No cut-off for these calls is given here.

Regarding `O=c1ccn(CCCCCOc2ccc(-c3ccccc3)cc2)c(=O)[nH]1`, the outcome (in the data set with Vaccinia virus; in the data set on Human alphaherpesvirus 2 [1]; in the data set with Human respirovirus 3; with Punta Toro virus; in data set [2]; in the data set with Human alphaherpesvirus 1 [3]) was inactive. Further, the result (in the data set with Human alphaherpesvirus 3 [5]; in the data set on Feline coronavirus; with Human alphaherpesvirus 1 [7]; in the data set on Human alphaherpesvirus 3 [8]; in data set [9]; in the data set with Sindbis virus) was inactive. For the same molecule, the outcome (in data set [10]; in [11]; in the data set with Coxsackievirus B4; in [12]; with Influenza A virus [13]; with Human alphaherpesvirus 2 [14]) was inactive. Besides, the result in the data set with Influenza B virus and in the data set with Influenza A virus [15] was inactive. Moreover, the figures for the EC50 with Human betaherpesvirus 5 [4] and in the data set with Human betaherpesvirus 5 [16] were 54 µM and above 20 µM, respectively. The MCC in data set [6] was found to be 100 µM.

As to `O=c1ccn(CCCCOc2ccc(Br)cc2)c(=O)[nH]1`, the outcome (in the data set with Vaccinia virus; in the data set with Human alphaherpesvirus 2 [1]; with Human respirovirus 3; in the data set with Punta Toro virus; in [2]; in the data set with Human alphaherpesvirus 1 [3]) was inactive. For the same molecule, the result (in the data set with Human alphaherpesvirus 3 [5]; with Feline coronavirus; with Human alphaherpesvirus 1 [7]; with Human alphaherpesvirus 3 [8]; in data set [9]; with Sindbis virus) was inactive. Also, the result (in data set [10]; in [11]; in the data set with Coxsackievirus B4; in data set [12]; in the data set with Influenza A virus [13]; with Human alphaherpesvirus 2 [14]) was inactive. Also, the outcome with Influenza B virus and in the data set with Influenza A virus [15] was inactive. In addition, the concentration giving a half-maximal response (EC50) in the data set on Human betaherpesvirus 5 [4] and with Human betaherpesvirus 5 [16] was above 20 µM in each case. Moreover, in data set [6], the MCC was determined as 100 µM.

`O=c1ccn(CCCCCOc2ccc([N+](=O)[O-])cc2)c(=O)[nH]1`: the outcome (in the data set on Vaccinia virus; in the data set on Human alphaherpesvirus 2 [1]; with Human respirovirus 3; in the data set with Punta Toro virus; in data set [2]; in the data set on Human alphaherpesvirus 1 [3]) was inactive. The outcome (in the data set on Human alphaherpesvirus 3 [5]; with Feline coronavirus; in the data set with Human alphaherpesvirus 1 [7]; in the data set on Human alphaherpesvirus 3 [8]; in data set [9]; with Sindbis virus) was inactive. Further, the outcome (in [10]; in [11]; in the data set on Coxsackievirus B4; in data set [12]; in the data set with Influenza A virus [13]; in the data set on Human alphaherpesvirus 2 [14]) was inactive. In addition, the result with Influenza B virus and with Influenza A virus [15] was inactive. For the same molecule, the concentration giving a half-maximal response (EC50) with Human betaherpesvirus 5 [4] and with Human betaherpesvirus 5 [16] was above 4 µM throughout. Moreover, in data set [6], the MCC was determined as 20 µM.

`O=C(O)c1ccc(OCCCCCn2ccc(=O)[nH]c2=O)cc1`: the outcome (in the data set with Vaccinia virus; in the data set on Human alphaherpesvirus 2 [1]; in the data set on Human respirovirus 3; in the data set with Punta Toro virus; in data set [2]; in the data set on Human alphaherpesvirus 1 [3]) was inactive. The outcome (in the data set on Human alphaherpesvirus 3 [5]; in the data set on Feline coronavirus; in the data set on Human alphaherpesvirus 1 [7]; in the data set on Human alphaherpesvirus 3 [8]; in data set [9]; in the data set on Sindbis virus) was inactive. In addition, the outcome (in [10]; in data set [11]; with Coxsackievirus B4; in data set [12]; in the data set with Influenza A virus [13]; in the data set on Human alphaherpesvirus 2 [14]) was inactive. In addition, the outcome in the data set on Influenza B virus and with Influenza A virus [15] was inactive. The EC50 in the data set with Human betaherpesvirus 5 [4] and in the data set on Human betaherpesvirus 5 [16] was above 100 µM in each case. For the same molecule, the MCC in data set [6] was above 100 µM.

As to `O=c1ccn(CCCCCCOc2ccc(Br)cc2)c(=O)[nH]1`, the result (in the data set with Vaccinia virus; in the data set with Human alphaherpesvirus 2 [1]; with Human respirovirus 3; with Punta Toro virus; in [2]; in the data set with Human alphaherpesvirus 1 [3]) was inactive. For the same molecule, the result (in the data set with Human alphaherpesvirus 3 [5]; in the data set on Feline coronavirus; with Human alphaherpesvirus 1 [7]; in the data set with Human alphaherpesvirus 3 [8]; in [9]; with Sindbis virus) was inactive. Besides, the result (in data set [10]; in [11]; in the data set with Coxsackievirus B4; in data set [12]; with Influenza A virus [13]; with Human alphaherpesvirus 2 [14]) was inactive. Besides, the result in the data set on Influenza B virus and in the data set on Influenza A virus [15] was inactive. In addition, the EC50 with Human betaherpesvirus 5 [4] and with Human betaherpesvirus 5 [16] was above 4 µM throughout. The MCC in data set [6] was 20 µM.

On to `O=c1ccn(CCCCCOc2ccc(Cl)cc2)c(=O)[nH]1`, for which the result (in the data set with Vaccinia virus; in the data set with Human alphaherpesvirus 2 [1]; in the data set with Human respirovirus 3; in the data set on Punta Toro virus; in data set [2]; with Human alphaherpesvirus 1 [3]) was inactive. The result (with Human alphaherpesvirus 3 [5]; with Feline coronavirus; with Human alphaherpesvirus 1 [7]; in the data set on Human alphaherpesvirus 3 [8]; in data set [9]; in the data set on Sindbis virus) was inactive. For the same molecule, the outcome (in data set [10]; in data set [11]; in the data set with Coxsackievirus B4; in data set [12]; with Influenza A virus [13]; in the data set with Human alphaherpesvirus 2 [14]) was inactive. The outcome in the data set on Influenza B virus and with Influenza A virus [15] was inactive. Besides, the EC50 with Human betaherpesvirus 5 [4] and in the data set with Human betaherpesvirus 5 [16] was above 100 µM each time. Moreover, in [6], the MCC was above 100 µM.

One may read the EC50 as the concentration giving half of the maximal effect.
